# Assay results reported in PubChem BioAssay.
# Calls of active or inactive are those of the source.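 Rule for the calls, unless noted: active = fluorescence slope higher than the sample average by over 3 SD (cut at about -0.22 in these data, passing the limit was not always enough); inactive = the rest.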
# Columns and labels:
# [1] = inhibitors of TNFa-induced NFkB p65 translocation, primary screen, imaging, HUVEC, MLSMR starter and 10KST1 sets (AID 438;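 active = inhibition above 20% together with a positive visual image hit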;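 note: compound added about 3h40 before a 20 min TNFalpha stimulation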;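 for inhibition: signal is the nuclear over cytoplasmic p65 intensity ratio per well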); details: HUVEC TNFa-induced p65 nuclear translocation; cell count: measured here: nuclei count (cytotoxicity indicator), at 2.08 µM; inhibition: at 2 µM, stronger effect = higher value, 0% TNFa-plus-vehicle, 100% no-TNFa wells
# [2] = inhibitors of mutant huntingtin aggregation, primary screen, imaging, exon1htt(103Q)mCFP cells, high-content imaging (AID 483;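 active = visual image review flags a hit and inhibition of aggregation exceeds 20%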;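 note: compound exposure lasted 3 days before fixation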;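 for nuclei count: percent of the per-plate median nuclei count of sample wells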); details: exon1htt(103Q)mCFP cell line, aggregate imaging, at 2 µM; inhibition of aggregation: stronger effect = higher value; nuclei count: measured here: cell count, toxicity
# [3] = inhibitors of E-selectin induction by TNFa, primary screen, imaging, HUVEC, immunofluorescence, MLSMR starter and 10KST1 sets (AID 487;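 active = visually confirmed hit in the image check and inhibition above 20%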;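 for inhibition: signal is fraction of cell area covered by stained E-selectin grains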;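 for nuclei count: 100% = median nuclei count of all wells on the same plate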); details: HUVEC TNFalpha-induced E-selectin immunofluorescence imaging, at 2 µM; inhibition: stronger effect = higher value; nuclei count: measured here: cell number, toxicity
# [4] = target: Voltage-gated potassium channel subunit beta-2 (Rattus norvegicus) (UniProt P62483); assay: KvBeta enzyme negative modulators, primary screen, biochemical, NADPH fluorescence (AID 622); details: recombinant KvBeta, 4-cyanobenzaldehyde reduction, at 10 µM, stronger effect = higher value;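 note: slope of raw intensity against log time taken from 70 to 1610 s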
# [5] = target: Voltage-gated potassium channel subunit beta-2 (Rattus norvegicus) (UniProt P62483); assay: KvBeta positive modulators, primary screen, biochemical, NADPH fluorescence (AID 623;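 active = NADPH fluorescence slope more negative than the mean of all samples by about 3 SD, 99.7% confidence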;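 note: fluorescence intensity change per second fitted from 20 to 320 s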); details: Recombinant KvBeta, NADPH fluorescence decrease slope, 10 min; at 10 µM; stronger effect = lower value
# [6] = target: Alpha-2C adrenergic receptor (Homo sapiens) (UniProt P18825); assay: modulators of alpha2C/GIRK thallium flux, primary screen, cell-based, HEK293 alpha2C/GIRK1/2 (AID 624;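 active = fluorescence slope after compound addition differing from the mean of all screened samples at 99.7% confidence, in either direction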;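 note: slope of fluorescence ratio to pre-addition baseline per second over 15 to 24 s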); details: thallium flux BTC fluorescence, at 10 µM, actives lie on both sides
# [7] = inhibitors of larval lipid processing in zebrafish, primary screen, whole organism, PED6 fluorescence, gall bladder and intestine (AID 686;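 active = a full or partial loss of lipid-probe fluorescence in the fish gall bladder, intestine or both, judged by eye; inactive = no fluorescence loss, or compound toxic to the fish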;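 note: larvae 5 to 7 days old with five fish per well; signal comes from phospholipase A2 cleavage of quenched PED6 carried via bile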); details: Zebrafish larvae PED6 lipid processing, fluorescence scoring; screened at 20 µM (by protocol)
# Outline: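 Incubation: overnight exposure of larvae to compound plus PED6 / Test system: live zebrafish larvae aged 5-7 days, whole organism / Amount: 5 larvae per well / Read-out basis: visual per-well fluorescence inhibition score / Signal: visual fluorescence microscopy scoring of gall bladder, gut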
# [8] = inhibitors of Sendai virus-induced IRF3 signaling, primary screen, TLR/RLR signaling modifier project, cell-based, Sendai virus stimulus, luciferase, 10K MLSCN set (AID 602276;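 active = inhibition at or above 50% at 10 µM; inactive = inhibition below 50%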;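 note: firefly luciferase from ISG56 promoter only with Renilla not read in this screen; 0% = Sendai virus plus DMSO and 100% = medium plus DMSO without virus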); details: HEK293 RL24 IRF3 luciferase reporter, at 10 µM, stronger effect = higher value
# [9] = inhibitors of poly I:C-induced TLR3 signaling, primary screen, cell-based, poly I:C stimulus, luciferase, 10K MLSCN set (AID 602277;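 active = inhibition of the reporter signal at or above 50%; inactive = inhibition below 50%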); details: HEK293-TLR3 RL24 IRF3 luciferase reporter, at 10 µM, stronger effect = higher value
# Sequence of Alpha-2C adrenergic receptor (Homo sapiens) (P18825 whole entry, looked up): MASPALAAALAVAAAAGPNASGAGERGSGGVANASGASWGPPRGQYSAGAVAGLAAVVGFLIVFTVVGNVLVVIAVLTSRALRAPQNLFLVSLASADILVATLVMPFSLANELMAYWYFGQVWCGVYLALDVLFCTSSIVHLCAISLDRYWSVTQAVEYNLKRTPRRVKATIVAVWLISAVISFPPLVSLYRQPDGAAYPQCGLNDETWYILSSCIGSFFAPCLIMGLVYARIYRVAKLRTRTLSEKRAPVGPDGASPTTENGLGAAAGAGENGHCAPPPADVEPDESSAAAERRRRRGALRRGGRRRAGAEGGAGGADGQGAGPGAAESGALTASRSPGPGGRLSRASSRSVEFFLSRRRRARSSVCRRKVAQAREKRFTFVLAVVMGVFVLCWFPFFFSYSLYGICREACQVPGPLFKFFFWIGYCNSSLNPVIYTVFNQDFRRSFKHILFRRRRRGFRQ
# Sequence of Voltage-gated potassium channel subunit beta-2 (Rattus norvegicus) (P62483 whole entry, looked up): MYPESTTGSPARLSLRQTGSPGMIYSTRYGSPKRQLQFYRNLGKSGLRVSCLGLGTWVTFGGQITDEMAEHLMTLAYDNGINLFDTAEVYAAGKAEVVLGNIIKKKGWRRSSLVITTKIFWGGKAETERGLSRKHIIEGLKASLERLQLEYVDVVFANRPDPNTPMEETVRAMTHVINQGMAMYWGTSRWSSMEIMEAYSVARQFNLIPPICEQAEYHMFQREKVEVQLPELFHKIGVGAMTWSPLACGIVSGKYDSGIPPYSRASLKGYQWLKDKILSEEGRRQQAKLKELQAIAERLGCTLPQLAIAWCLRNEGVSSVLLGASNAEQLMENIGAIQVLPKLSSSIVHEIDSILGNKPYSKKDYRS
Compound,cell count [1],inhibition [1],inhibition of aggregation [2],nuclei count [2] [%],inhibition [3],nuclei count [3] [%],fluorescence slope [4],NADPH fluorescence slope [5],slope [6],outcome [7],inhibition [8],inhibition [9]
CCCn1c(=O)c(C(=O)NCc2ccccn2)c(O)c2ccccc21,345,4.2% (inactive),-20.9% (inactive),111,-32.3% (inactive),108,-0.403 (inactive),-9e-05 (inactive),0.00521 (inactive),inactive,-22.2% (inactive),-53.3% (inactive)
CCOC(=O)C1CCN(C(=O)Nc2ccc3nc(C)c(C)nc3c2)CC1,331,2% (inactive),26.1% (inactive),84.8,-20.1% (inactive),90.9,-0.00743 (active),-2.9e-06 (inactive),0.00559 (inactive),inactive,8.11% (inactive),5.19% (inactive)
COC(=O)c1sc(S(=O)(=O)N2CCN(c3ccccc3)CC2)c(C(=O)OC)c1C,394,3.6% (inactive),-23.7% (inactive),76.7,-151% (inactive),117,-0.385 (inactive),-3.6e-05 (inactive),0.00645 (inactive),inactive,19.8% (inactive),22.7% (inactive)
COc1ccccc1-n1nnnc1SCc1cc2c(cc1Br)OCO2,319,-4.5% (inactive),-1.1% (inactive),90.3,-168% (inactive),130,-0.437 (inactive),-4.6e-05 (inactive),0.00645 (inactive),inactive,19.6% (inactive),22.9% (inactive)
CC(OC(=O)CNC(=O)C12CC3CC(CC(C3)C1)C2)C(=O)Nc1ccc(N2CCOCC2)cc1 (stereo not given),663,4.1% (inactive),3.3% (inactive),110,-47.1% (inactive),111,-0.448 (inactive),-5.7e-05 (inactive),0.00563 (inactive),inactive,-2.61% (inactive),-14.5% (inactive)
CC(=O)Nc1c(O)[nH]c2ccccc12,566,-25.9% (inactive),-9.8% (inactive),98.9,-5.9% (inactive),102,-0.414 (inactive),-5.4e-05 (inactive),0.00575 (inactive),inactive,10.4% (inactive),16.8% (inactive)
O=C(Nc1cccnc1)Nc1ccc(F)c(Cl)c1,347,11.8% (inactive),-11.4% (inactive),94.2,-15.8% (inactive),107,-0.517 (inactive),1.7e-05 (inactive),0.00552 (inactive),inactive; toxic,-39.2% (inactive),-103% (inactive)
O=C(c1ccc(S(=O)(=O)N2CCC(c3nc4ccccc4s3)CC2)cc1)N1CCOCC1,689,-2.9% (inactive),-25% (inactive),109,-80.2% (inactive),116,-0.392 (inactive),-9.6e-07 (inactive),0.00693 (inactive),inactive,-8.58% (inactive),3.6% (inactive)
CCOC(=O)c1ccc(NC(=O)N2CCN(Cc3cccc(F)c3)CC2)cc1,688,-1.4% (inactive),-19% (inactive),97.2,-126% (inactive),109,-0.424 (inactive),-5e-05 (inactive),0.00506 (inactive),inactive,5.73% (inactive),7.2% (inactive)
c1ccc(-c2nc3cnccn3c2Nc2ccc3c(c2)OCCO3)cc1,606,-36.1% (inactive),11.9% (inactive),101,-20.7% (inactive),110,-0.202 (inactive),-6.7e-06 (inactive),0.00431 (inactive),inactive,8.91% (inactive),11.5% (inactive)
CCC1CCCCN1CCCNC(=O)c1ccc(CS(=O)(=O)Cc2ccccc2F)o1 (stereo not given),618,-20.5% (inactive),7.5% (inactive),94.4,-64.6% (inactive),91,-0.416 (inactive),-5.4e-05 (inactive),0.00482 (inactive),inactive,6.88% (inactive),20.5% (inactive)
CC(C)C(CO)NC(=O)CC(=O)NC(CO)C(C)C (stereo not given),627,-5.6% (inactive),4.9% (inactive),82.3,48.7% (inactive),35.5,-0.392 (inactive),-5.1e-05 (inactive),0.00488 (inactive),inactive,9.94% (inactive),12.2% (inactive)
Cc1ccc(NC(=O)c2ccco2)c(NC(=O)CN2C(=O)c3ccccc3C2=O)c1,402,-7.3% (inactive),6.5% (inactive),90.3,-162% (inactive),155,-0.466 (inactive),-1.3e-05 (inactive),0.00456 (inactive),inactive,0.0738% (inactive),-0.596% (inactive)
Cc1ccc(S(=O)(=O)N2CCN(c3nc(C)nc4sc(C)c(C)c34)CC2)cc1,345,10.5% (inactive),-6.6% (inactive),110,-191% (inactive),108,-0.387 (inactive),-5.6e-05 (inactive),0.0062 (inactive),inactive,5.42% (inactive),4.33% (inactive)
CCOC(=O)c1cc(CC)sc1NC(=O)COC,324,-6% (inactive),-9.4% (inactive),86.3,34% (inactive),80,-0.321 (inactive),-7.5e-06 (inactive),0.00509 (inactive),inactive,2.16% (inactive),4.15% (inactive)
CCCCn1c(SCc2ccc(Cl)cc2)nc2c1c(=O)[nH]c(=O)n2C,396,9% (inactive),8.8% (inactive),109,-1.3% (inactive),98.4,-0.347 (inactive),-4.9e-05 (inactive),0.00466 (inactive),inactive,10.9% (inactive),14.5% (inactive)
Cc1cccc(NC(=O)c2ccc(S(=O)(=O)N(C)C)cc2)n1,290,-5.5% (inactive),4.5% (inactive),108,-126% (inactive),94.4,-0.318 (inactive),-2.4e-05 (inactive),0.00507 (inactive),inactive,-11.6% (inactive),-45.9% (inactive)
Cc1nnc(NC(=O)CCC(=O)N2CCC(C)CC2)s1,355,-2% (inactive),-13.9% (inactive),119,-84.2% (inactive),120,-0.465 (inactive),-4.6e-05 (inactive),0.0059 (inactive),inactive,12.2% (inactive),14% (inactive)
O=C(Cn1[nH]c(=O)c2ccccc2c1=O)OCC(=O)N1CCCc2ccccc21,335,4.2% (inactive),-9% (inactive),98.2,-37% (inactive),117,-0.389 (inactive),-6e-05 (inactive),0.00579 (inactive),inactive,8.5% (inactive),10.3% (inactive)
CCOCC(O)CS(=O)Cc1ccccc1 (stereo not given),343,-7.4% (inactive),4.7% (inactive),99.4,-38.6% (inactive),126,-0.358 (inactive),-6.9e-05 (inactive),0.00589 (inactive),inactive,8.68% (inactive),14.1% (inactive)
